Structures are written as SMILES. Values after ≈ are worked out from the molar mass of the structure shown. Active and inactive are the calls of the source. The calls are words filed in the database; no cut-off is given here.

By IC50 is commonly meant the concentration that gives 50% inhibition. Usually solubility stands for the dissolved amount per volume that the medium holds. A lower solubility goes with a poorly soluble substance.

Data set [1] deals with HepG2. Nature of the data set: Up-regulation of LDL receptor expression in human HepG2 cells at 100 nM by immunoblot analysis. In kind it is functional, cell-based. The method in brief: (§1)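 HepG2 cells exposed to compound, lysed in 125 mM Tris–HCl pH 8.0, 2 mM CaCl₂, 1% Triton X-100 with protease inhibitor cocktail, then centrifuged. LDL receptor detected by immunoblot with mouse monoclonal anti-LDL-R antibody (clone IgG-C7).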
(In western blotting, separated proteins are transferred to a membrane and probed.)

Data set [2] has as its target T1, Sterol O-acyltransferase 1 (Rattus norvegicus, UniProt O70536).
T1 sequence (O70536 whole entry): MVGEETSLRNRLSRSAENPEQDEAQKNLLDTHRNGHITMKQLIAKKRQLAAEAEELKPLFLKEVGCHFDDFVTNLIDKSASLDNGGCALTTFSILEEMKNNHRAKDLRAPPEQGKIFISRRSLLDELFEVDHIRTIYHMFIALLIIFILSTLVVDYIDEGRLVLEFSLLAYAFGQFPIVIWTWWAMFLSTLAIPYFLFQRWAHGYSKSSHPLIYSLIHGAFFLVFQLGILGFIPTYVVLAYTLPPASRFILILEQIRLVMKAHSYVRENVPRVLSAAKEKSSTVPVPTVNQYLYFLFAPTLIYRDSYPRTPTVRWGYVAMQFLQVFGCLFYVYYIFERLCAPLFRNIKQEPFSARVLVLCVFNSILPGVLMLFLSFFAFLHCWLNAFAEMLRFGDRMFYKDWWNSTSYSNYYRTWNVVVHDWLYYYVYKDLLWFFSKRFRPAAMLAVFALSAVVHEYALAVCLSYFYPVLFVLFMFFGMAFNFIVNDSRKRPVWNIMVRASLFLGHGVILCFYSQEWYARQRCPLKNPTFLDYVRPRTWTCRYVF
Nature of the data set: Inhibition of ACAT in rat macrophages assessed as incorporation of extracellular [3H]-oleic acid-BSA complex into the intracellular cholesteryl ester after 24 hrs. In kind it is cell-based. The method in brief: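 Cells seeded at 2 × 10⁶ cells/mL/well, incubated 24 h at 37 °C (humidified, 5% CO₂) in medium containing liposomes, ³H-oleic acid–BSA complex and a range of compound concentrations. Protein measured by Lowry method.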

The test system of data set [3] is HepG2. The experiment in a line: Up-regulation of LDL receptor expression in human HepG2 cells at 10 uM by immunoblot analysis. In kind it is functional, cell-based. The method in brief: as §1
Data set [4] can be described thus: Solubility at pH 7.4. In kind it is physicochemical. To be noted: buffer.

Consider `COc1cccc(C2(CNC(=O)Nc3c(C(C)C)cc(N)cc3C(C)C)CCN(c3ccccc3OC(C)C)CC2)c1`, for which the outcome in the data set on HepG2 [1] was Active. Moreover, in data set [2], the IC50 is 37 nM.
Take `COc1cccc(C2(CNC(=O)Nc3c(C(C)C)cc(N)cc3C(C)C)CCN(c3ccccc3)CC2)c1`: the concentration for half-maximal inhibition (IC50) in data set [2] is 40 nM. Besides, the result in the data set with HepG2 [3] was inactive.
In the case of `COc1cccc(C2(CNC(=O)Nc3c(C(C)C)cc(N)cc3C(C)C)CCN(c3ncccc3OC)CC2)c1`, in data set [2], the concentration for half-maximal inhibition (IC50) is 6 nM.
For `COc1cccc(C2(CNC(=O)Nc3c(C(C)C)cc(N)cc3C(C)C)CCN(c3cccnc3)CC2)c1`, the 50% inhibitory concentration (IC50) in data set [2] was 466 nM.
Consider `COc1cccc(C2(CNC(=O)Nc3c(C(C)C)cc(N)cc3C(C)C)CCN(c3ncccc3OCCCO)CC2)c1`, for which the concentration for half-maximal inhibition (IC50) in data set [2] is 4 nM.
On to `COc1cccc(C2(CNC(=O)Nc3c(C(C)C)cc(N)cc3C(C)C)CCN(c3ccccc3OCCCN)CC2)c1.Cl`, for which the result in the data set with HepG2 [1] was Active. Further, the IC50 in data set [2] worked out at 195 nM. The compound further had a solubility in data set [4] of 32 µg/mL.
`COc1cccc(C2(CNC(=O)Nc3c(C(C)C)cc(N)cc3C(C)C)CCN(c3ccccc3OCCCN(C)C)CC2)c1.Cl`: in data set [2], the IC50 turned out to be 239 nM. In data set [4], this compound returned a solubility above 250 µg/mL.
Turning to `COc1cccc(C2(CNC(=O)Nc3c(C(C)C)cc(N)cc3C(C)C)CCN(c3ccccc3OCCO)CC2)c1`, the outcome with HepG2 [1] was Active. Further, the IC50 in data set [2] was 96 nM.
`COc1cccc(C2(CNC(=O)Nc3c(C(C)C)cc(N)cc3C(C)C)CCN(c3ccccn3)CC2)c1`: the half-inhibitory concentration (IC50) in data set [2] came out at 32 nM.
As to `COc1cccc(N2CCC(CNC(=O)Nc3c(C(C)C)cc(N)cc3C(C)C)(c3cccc(OC)c3)CC2)c1`, the result with HepG2 [1] was inactive. Also, the IC50 in data set [2] stood at 48 nM.
For `COc1cccc(C2(CNC(=O)Nc3c(C(C)C)cc(N)cc3C(C)C)CCN(c3ccccc3OC)CC2)c1`, the result with HepG2 [1] was Active. In addition, the IC50 in data set [2] worked out at 37 nM.
`CCCCOc1ccccc1N1CCC(CNC(=O)Nc2c(C(C)C)cc(N)cc2C(C)C)(c2cccc(OC)c2)CC1`: the result in the data set on HepG2 [1] was Active. For the same compound, the concentration for half-maximal inhibition (IC50) in data set [2] worked out at 32 nM. The same compound registered a solubility in data set [4] of 0.3 µg/mL (≈ 0.511 µM).
Take `CCCCn1c(=O)c(NC(=O)Nc2c(C(C)C)cc(N)cc2C(C)C)c(-c2cccc(OCCCO)c2)c2cccnc21`: in the data set on HepG2 [1], the outcome was Active. Further, in data set [2], the IC50 worked out at 31 nM. The compound further displayed a solubility in data set [4] of 10 µg/mL (≈ 17.1 µM).
Consider `COc1cccc(C2(CNC(=O)Nc3c(C(C)C)cc(N)cc3C(C)C)CCN(c3ccccc3OCCCO)CC2)c1.Cl.Cl`, for which, in the data set on HepG2 [1], the outcome was Active. Further, the IC50 in data set [2] came out at 18 nM. Further, in data set [4], the solubility turned out to be 22 µg/mL.
Consider `COc1ccccc1N1CCC(CNC(=O)Nc2c(C(C)C)cc(N)cc2C(C)C)(c2cccc(OCCCO)c2)CC1`, for which, in the data set with HepG2 [1], the result was Active. In data set [2], the IC50 came out at 62 nM.
On to `COc1cccc(C2(CNC(=O)Nc3c(C(C)C)cc(N)cc3C(C)C)CCN(c3ccccc3OCC(F)(F)F)CC2)c1`, for which the result in the data set with HepG2 [1] was Active. The half-maximal inhibitory concentration (IC50) in data set [2] is 48 nM.
In the case of `COc1cccc(C2(CNC(=O)Nc3c(C(C)C)cc(N)cc3C(C)C)CCN(c3ccccc3O)CC2)c1`, the result with HepG2 [1] was inactive.
Consider `COc1ccccc1N1CCC(CNC(=O)Nc2c(C(C)C)cc(N)cc2C(C)C)(c2cccc(O)c2)CC1`, for which the result in the data set with HepG2 [1] was inactive. The IC50 in data set [2] was determined as 797 nM.
As to `COc1ccccc1N1CCC(CNC(=O)Nc2c(C(C)C)cc(N)cc2C(C)C)(c2ccccc2)CC1`, the result with HepG2 [1] was inactive. In data set [2], the concentration for half-maximal inhibition (IC50) worked out at 82 nM.
The like results for `COc1ccc(N2CCC(CNC(=O)Nc3c(C(C)C)cc(N)cc3C(C)C)(c3cccc(OC)c3)CC2)cc1` were, in that order, “inactive” and 142 nM.
For the compound `CC(C)c1cc(C(C)C)c(CC(=O)NS(=O)(=O)Oc2c(C(C)C)cccc2C(C)C)c(C(C)C)c1` [AVASIMIBE], the outcome in the data set on HepG2 [1] was inactive. Moreover, the half-inhibitory concentration (IC50) in data set [2] was found to be 479 nM.
Turning to `COc1cccc(C2(CNC(=O)Nc3c(C(C)C)cc(N)cc3C(C)C)CCN(c3ccncc3)CC2)c1`, the IC50 in data set [2] was above 1000 nM.
Regarding `COc1cccc(C2(CNC(=O)Nc3c(C(C)C)cc(N)cc3C(C)C)CCN(c3ccccc3OC(F)(F)F)CC2)c1`, the result in the data set with HepG2 [1] was Active. In addition, the half-maximal inhibitory concentration (IC50) in data set [2] is 68 nM.
With `COc1cccc(C2(CNC(=O)Nc3c(C(C)C)cccc3C(C)C)CCN(c3ccccc3)CC2)c1`, in the data set with HepG2 [3], the outcome was inactive.

These data come from ChEMBL document CHEMBL1154055, “Synthesis and structure-activity relationships of N-(4-amino-2,6-diisopropylphenyl)-N'-(1,4-diarylpiperidine-4-yl)methylureas as anti-hyperlipidemic agents” (Bioorg Med Chem, 2009).
